{
  "source": "ChEMBL document CHEMBL4024753",
  "about": "“Lipoyl-Homotaurine Derivative (ADM_12) Reverts Oxaliplatin-Induced Neuropathy and Reduces Cancer Cells Malignancy by Inhibiting Carbonic Anhydrase IX (CAIX)” (J Med Chem, 2017)",
  "key": {"[1]": {"target": "T1, Carbonic anhydrase 9 (Homo sapiens, UniProt Q16790)", "test": "Inhibition of human carbonic anhydrase 9 incubated for 15 mins prior to testing by stopped flow CO2 hydrase assay"}, "[2]": {"test": "Antioxidant activity of compound assessed as reduction in ipoxanthine/xanthine oxidase-induced superoxide anion level after 30 mins by nitro blue tetrazolium-based spectrophotometric assay", "type": "functional", "method_in_brief": "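Cell-free test with superoxide generated by a hypoxanthine–xanthine oxidase system. Nitro blue tetrazolium […] read after 30 min without or with increasing compound concentrations (up to 1000 μM).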"}, "[3]": {"tested_on": "Astrocyte", "test": "Antioxidant activity in Sprague-Dawley rat primary cortical astrocytes assessed as inhibition of OXA-induced superoxide radical anion at 100 uM after 4 hrs by cytochrome C assay relative to control", "type": "functional", "method_in_brief": "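Primary rat cortical astrocytes (5 × 10^5 cells/well) exposed to 100 μM oxaliplatin for 4 h, with or without co-incubated compound. Superoxide measured by cytochrome C assay. Absorbance in the presence of SOD subtracted as nonspecific. Mean ± SEM of three experiments versus untreated culture.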"}, "[4]": {"tested_on": "Rattus norvegicus", "test": "Antihyperalgesic activity in OXA-induced neuropathic pain Sprague-Dawley rat model assessed as reduction in response to noxious mechanical stimulus at 30 mg/kg, po after 15 to 75 mins on day 21 post induction", "type": "functional, organism-based", "method_in_brief": "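Male Sprague-Dawley rats (200-250 g) given oxaliplatin 2.4 mg kg−1 ip daily in 0.5% glucose solution. On day 21, single po dose of test agent in 1% CMC vehicle. Paw-pressure test (noxious mechanical stimulus, weight tolerated) repeated over time after dosing. 12 rats per group from two experimental sets, mean ± SEM.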"}, "[5]": {"tested_on": "HT-29", "test": "Cytotoxicity against human HT-29 cells assessed as mortality at 1 to 300 uM after 24 hrs by MTT assay relative to control", "type": "functional", "method_in_brief": "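Human colon cancer HT-29 cells incubated with increasing concentrations (1−300 μM) for 24 h; viability read by MTT test and expressed as % of viable cells relative to untreated control.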"}, "[6]": {"tested_on": "HT-29", "test": "Synergistic antiproliferative activity against human HT-29 cells assessed as cell viability at 100 uM after 24 hrs in presence of 1 uM oxaliplatin by MTT assay relative to control", "type": "functional", "method_in_brief": "(§1)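 HT-29 cells co-treated 24 h with compound at 100 μM plus oxaliplatin (1, 10, 30, 100 or 300 μM). Viability by MTT as % viable cells versus untreated control. Compared to control and to compound alone.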"}, "[7]": {"tested_on": "HT-29", "test": "Synergistic antiproliferative activity against human HT-29 cells assessed as cell viability at 100 uM after 24 hrs in presence of 10 uM oxaliplatin by MTT assay relative to control", "type": "functional", "method_in_brief": "as §1"}, "[8]": {"tested_on": "HT-29", "test": "Synergistic antiproliferative activity against human HT-29 cells assessed as cell viability at 100 uM after 24 hrs in presence of 30 uM oxaliplatin by MTT assay relative to control", "type": "functional", "method_in_brief": "as §1"}, "[9]": {"tested_on": "HT-29", "test": "Synergistic antiproliferative activity against human HT-29 cells assessed as cell viability at 100 uM after 24 hrs in presence of 100 uM oxaliplatin by MTT assay relative to control", "type": "functional", "conditions": "HT-29, 24 h, read-out: Activity", "method_in_brief": "as §1"}, "[10]": {"tested_on": "HT-29", "test": "Synergistic antiproliferative activity against human HT-29 cells assessed as cell viability at 100 uM after 24 hrs in presence of 300 uM oxaliplatin by MTT assay relative to control", "type": "functional", "method_in_brief": "as §1"}, "[11]": {"tested_on": "HT-29", "test": "Antiproliferative activity against human HT-29 cells assessed as cell viability at 100 uM after 24 hrs by MTT assay relative to control", "type": "functional", "conditions": "HT-29, 24 h, read-out: Activity", "method_in_brief": "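HT-29 human colon cancer cells incubated 24 h with compound (range 1−300 μM). Viability by MTT, expressed as % viable cells relative to untreated control.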"}, "[12]": {"target": "Transient receptor potential cation channel subfamily A member 1 (Homo sapiens) (UniProt O75762)", "sequence (O75762 whole entry)": "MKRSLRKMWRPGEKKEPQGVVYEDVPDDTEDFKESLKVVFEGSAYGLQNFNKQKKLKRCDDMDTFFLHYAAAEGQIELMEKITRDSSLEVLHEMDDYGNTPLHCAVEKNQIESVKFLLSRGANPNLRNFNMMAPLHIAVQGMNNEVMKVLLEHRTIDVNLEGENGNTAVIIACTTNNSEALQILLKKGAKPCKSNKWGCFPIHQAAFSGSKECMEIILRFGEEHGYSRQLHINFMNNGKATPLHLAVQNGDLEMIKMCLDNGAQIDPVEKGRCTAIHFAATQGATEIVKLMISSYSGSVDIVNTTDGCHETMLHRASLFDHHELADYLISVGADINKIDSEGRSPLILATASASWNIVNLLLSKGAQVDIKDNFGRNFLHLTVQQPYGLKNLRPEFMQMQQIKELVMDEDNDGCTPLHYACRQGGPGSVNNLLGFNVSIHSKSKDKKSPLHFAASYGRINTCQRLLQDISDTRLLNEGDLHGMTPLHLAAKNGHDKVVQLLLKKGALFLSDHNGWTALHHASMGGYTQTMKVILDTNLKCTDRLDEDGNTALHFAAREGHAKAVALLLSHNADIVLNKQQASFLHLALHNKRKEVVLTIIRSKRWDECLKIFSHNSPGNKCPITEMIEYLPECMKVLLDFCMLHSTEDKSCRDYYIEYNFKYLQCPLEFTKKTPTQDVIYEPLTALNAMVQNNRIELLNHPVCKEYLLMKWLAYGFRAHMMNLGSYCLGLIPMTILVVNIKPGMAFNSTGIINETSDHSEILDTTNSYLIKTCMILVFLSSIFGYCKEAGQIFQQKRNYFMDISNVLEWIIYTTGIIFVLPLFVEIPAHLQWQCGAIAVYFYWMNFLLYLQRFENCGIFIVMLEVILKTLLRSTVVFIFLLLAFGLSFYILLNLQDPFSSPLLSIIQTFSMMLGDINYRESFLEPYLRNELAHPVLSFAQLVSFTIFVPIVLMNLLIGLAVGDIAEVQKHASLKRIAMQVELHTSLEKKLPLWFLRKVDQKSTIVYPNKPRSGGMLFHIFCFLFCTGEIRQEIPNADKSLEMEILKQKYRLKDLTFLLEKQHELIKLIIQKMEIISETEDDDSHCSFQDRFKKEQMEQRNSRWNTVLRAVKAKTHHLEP", "test": "Inhibition of oxaliplatin activated TRPA1 (unknown origin) expressed in CHO cells assessed as reduction in channel evoked current at 30 uM by Patch-clamp method", "type": "cell-based", "method_in_brief": "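CHO cells transiently transfected with wild-type TRPA1, EGFP as transfection marker. Whole-cell patch clamp 48−72 h after transfection. Voltage ramps read at +50 and −50 mV. Currents evoked by 50 μM oxaliplatin, then compound applied. n = 5 cells, unpaired Student's t test.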"}, "[13]": {"target": "Carbonic anhydrase 12 (Homo sapiens, UniProt O43570)", "sequence (O43570 whole entry)": "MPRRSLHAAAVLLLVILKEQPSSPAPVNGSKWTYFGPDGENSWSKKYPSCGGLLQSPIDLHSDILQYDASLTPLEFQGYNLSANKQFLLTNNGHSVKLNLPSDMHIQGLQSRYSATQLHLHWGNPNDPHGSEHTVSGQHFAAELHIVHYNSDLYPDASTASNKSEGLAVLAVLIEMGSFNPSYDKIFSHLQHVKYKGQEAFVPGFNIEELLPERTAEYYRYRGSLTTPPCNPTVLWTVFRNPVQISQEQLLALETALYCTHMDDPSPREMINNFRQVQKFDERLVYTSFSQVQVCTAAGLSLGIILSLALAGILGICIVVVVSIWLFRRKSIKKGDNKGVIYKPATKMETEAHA", "test": "Inhibition of human carbonic anhydrase 12 incubated for 15 mins prior to testing by stopped flow CO2 hydrase assay"}, "[14]": {"target": "Macrophage metalloelastase (Homo sapiens, UniProt P39900)", "sequence (P39900 whole entry, the tested form may be a part)": "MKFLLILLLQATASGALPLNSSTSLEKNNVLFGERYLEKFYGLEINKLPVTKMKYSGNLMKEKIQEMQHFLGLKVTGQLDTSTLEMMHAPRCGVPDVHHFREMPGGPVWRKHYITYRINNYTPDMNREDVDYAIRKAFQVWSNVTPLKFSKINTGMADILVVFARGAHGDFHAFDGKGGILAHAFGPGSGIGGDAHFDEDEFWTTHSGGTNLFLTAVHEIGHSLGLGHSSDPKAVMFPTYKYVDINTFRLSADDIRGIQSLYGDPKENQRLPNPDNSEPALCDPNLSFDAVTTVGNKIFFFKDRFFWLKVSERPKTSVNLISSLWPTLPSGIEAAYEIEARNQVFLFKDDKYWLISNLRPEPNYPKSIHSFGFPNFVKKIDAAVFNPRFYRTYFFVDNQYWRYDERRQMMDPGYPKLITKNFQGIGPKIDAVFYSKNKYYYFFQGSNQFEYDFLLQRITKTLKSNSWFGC", "test": "Binding affinity to human 15N-labeled MMP-12 catalytic domain (G106 to G263 residues) expressed in Escherichia coli BL21 Gold by 1H […] NMR method", "method_in_brief": "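2D 1H−15N HSQC spectra of the MMP-12 catalytic domain titrated with ligand (up to 3.3 mM). Kd derived by fitting chemical shift variations of residues.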"}, "[15]": {"target": "T1, Carbonic anhydrase 9", "conditions": "100 uM"}, "[16]": {"target": "T1, Carbonic anhydrase 9", "conditions": "100 uM", "remark": "listed apart in the source"}, "[17]": {"target": "T1, Carbonic anhydrase 9", "conditions": "100 uM", "remark": "listed apart in the source"}, "[18]": {"target": "T1, Carbonic anhydrase 9", "conditions": "100 uM", "remark": "listed apart in the source"}, "[19]": {"target": "T1, Carbonic anhydrase 9", "conditions": "100 uM", "remark": "listed apart in the source"}, "[20]": {"target": "T1, Carbonic anhydrase 9", "conditions": "100 uM", "remark": "listed apart in the source"}, "[21]": {"target": "T1, Carbonic anhydrase 9", "conditions": "100 uM", "remark": "listed apart in the source"}},
  "note": "Active and inactive are the calls of the source. No cut-off for these calls is given here.",
  "data": [
    {"compound": "O=C(CCCCC1CCSS1)NCCCS(=O)(=O)[O-].[Na+]", "note": "(centres undefined)", "values": [
      {"measurement": "Ki", "setting": "[1]", "result": 0.654, "unit": "µM"},
      {"measurement": "Activity", "setting": "[2]", "result": "Dose-dependent effect"},
      {"measurement": "inhibition at 100 µM", "setting": "[3]", "result": 75, "unit": "%"},
      {"measurement": "Activity", "setting": "[4]", "result": "Active"},
      {"measurement": "mortality", "setting": "[5]", "result": 20, "unit": "%"},
      {"measurement": "Activity", "setting": "[6]", "result": 74.6, "unit": "%"},
      {"measurement": "Activity", "setting": "[7]", "result": 78.6, "unit": "%"},
      {"measurement": "Activity", "setting": "[8]", "result": 71.4, "unit": "%"},
      {"measurement": "viability at 100 µM", "setting": "[9]", "result": 67.4, "unit": "%"},
      {"measurement": "Activity", "setting": "[10]", "result": 48.1, "unit": "%"},
      {"measurement": "viability at 100 µM", "setting": "[11]", "result": 81.3, "unit": "%"},
      {"measurement": "inhibition", "setting": "[12]", "result": "Active"},
      {"measurement": "Ki", "setting": "[13]", "result": 0.727, "unit": "µM"},
      {"measurement": "Kd", "setting": "[14]", "result": 875, "unit": "µM"},
      {"measurement": "inhibition", "setting": "[15]", "result": "Active"},
      {"measurement": "inhibition", "setting": "[16]", "result": "Active"},
      {"measurement": "inhibition", "setting": "[17]", "result": "Active"},
      {"measurement": "inhibition", "setting": "[18]", "result": "Active"},
      {"measurement": "inhibition", "setting": "[19]", "result": "Active"},
      {"measurement": "inhibition", "setting": "[20]", "result": "Active"},
      {"measurement": "inhibition", "setting": "[21]", "result": "Active"}
    ]},
    {"compound": "O=S(=O)(O)/C=C/c1cc(Br)ccc1O", "values": [
      {"measurement": "Ki", "setting": "[1]", "result": 6.83, "unit": "µM"},
      {"measurement": "Ki", "setting": "[13]", "result": 4.51, "unit": "µM"}
    ]},
    {"compound": "O=C(CCCCC1CCSS1)NCCCCS(=O)(=O)O", "note": "(centres undefined)", "values": [
      {"measurement": "Activity", "setting": "[2]", "result": "Dose-dependent effect"},
      {"measurement": "inhibition at 100 µM", "setting": "[3]", "result": 75, "unit": "%"},
      {"measurement": "Activity", "setting": "[4]", "result": "Active"}
    ]},
    {"compound": "O=C(CCCCC1CCSS1)NCCS(=O)(=O)O", "note": "(centres undefined)", "values": [
      {"measurement": "Activity", "setting": "[2]", "result": "Dose-dependent effect"},
      {"measurement": "inhibition at 100 µM", "setting": "[3]", "result": 75, "unit": "%"},
      {"measurement": "Activity", "setting": "[4]", "result": "Active"}
    ]}
  ]
}
